Experimental findings from the EternaBench riboswitch data are described below.

The subject of the data set is MS2 coat protein. Briefly: apparent Kd, MS2 coat protein; higher = weaker binding; RNA-MaP array; FMN 200 µM where present. A digest of the protocol: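 Stalled E. coli RNA polymerase transcribed the designs on Illumina sequencing-chip clusters. SNAP-549-labelled MS2 coat protein was titrated from 0.7 or 1.5 nM, doubling to 3 µM, without and then with constant ligand, in 100 mM Tris-HCl pH 7.5, 80 mM KCl, 4 mM MgCl2, BSA, DTT, yeast tRNA and Tween-20. Per-cluster binding curves were fitted to green signal normalised to red-channel RNA signal and control-cluster median Fmax. The apparent Kd is the median of the filtered fits.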

Where [1] appears, read: designed as: OFF switch for flavin mononucleotide, no ligand.
[2] abbreviates: ligand present: flavin mononucleotide, designed as: OFF switch for flavin mononucleotide.
Where [3] appears, read: designed as: ON switch for flavin mononucleotide, no ligand.
[4] abbreviates: ligand present: flavin mononucleotide, designed as: ON switch for flavin mononucleotide.

“UCUACAUAAAUUCAUCAAUACAGAAAGGAUAUGAAAUACAUGAGGAUCACCCAUGUUCAUGGGAAUUAGAAGGUUCAAUUAGCC”: the “apparent Kd” value under setting [1] was 0.133 µM and the “apparent Kd” value under setting [2] was 0.0846 µM.
For “GUGCUUGUCGAAGGAUAUGGUUACAUGAGGAUCACCCAUGUUAUGCUUGGAAAAUUGUUUAGUUUCCAGAAGGUCGAUUAGUUG”, in that order: 0.0197 µM and 0.0177 µM.
For “AAUUCACAUGAGGAUCACCCAUGUGAGGAUAUGGUUUCGCUGGCCGUAGCCAGUGGAACCAGAAGGCGCGUGAU”, in that order: 0.0565 µM and 0.0652 µM.
For “GGCCCACAAGGAUAUACAUGAGGAUCACCCAUGUAAAUCUCAGGUAGUAUGUGGGUGUGUAGAAGGUGUUAGCC”, the “apparent Kd” value runs as follows: under setting [1], 0.0152 µM; under setting [2], 0.0144 µM.
For “AUUUUGUCAGGAUAUGAGUAGUAGGACGAAAGUGUUAUUAUUUAGAAGGGACAUGAGGAUCACCCAUGUUCCUC”, in that order: 0.0127 µM and 0.0162 µM.
As to “GUACCUUAUGAGAAGGCGAUCAUGAAACAUGAUCGAGGAUAUCAUGUAAACAUGAGGAUCACCCAUGUAUGGGUAUUAUGGUAG”, the “apparent Kd” value under setting [3] is 0.0408 µM and the “apparent Kd” value under setting [4] turned out to be 0.0113 µM.
For the sequence “UCACGGUAUGUAGGAUAUGCAUAGCAUUGCUAUGCAGAAGGACAUGAGGAUCACCCAUGUAUGUAUUCCAUACUAAUCCCGUGU”, the “apparent Kd” value is, setting by setting: under setting [1], 0.00615 µM; under setting [2], 0.00609 µM.
On to “GCUGCUAUCGCAGGAUAUUACAUGGGAAAUAAAACAUGAGGAUCACCCAUGUAAAAUAUCGUAAAUAAGAAGGGCGAUAGCAGC”, for which the “apparent Kd” value by setting is: under setting [3], 0.0846 µM; under setting [4], 1.18 µM.
Regarding “UUUGUAAUGUCAGGAUAUAUUAUAAGUCAGACUGUAGAAGGGAUAAUUAUACUCAUGUACAUGAGGAUCACCCAUGUUAAAUAU”, the “apparent Kd” value came out at 0.0971 µM under setting [3] and 0.0532 µM under setting [4].
On to “CCAUAAAAGAUCCAAAUUUACAACAUGAGGAUCACCCAUGUGCAGGAUAUCGUGAAAGUAAAAUACGAGAAGGGCAAGAACUGC”, for which the “apparent Kd” value runs as follows: under setting [1], 0.3 µM; under setting [2], 0.362 µM.
For “GCAUAUAUAUAAGGAUAUGCAUCACUGAGAAAUUUAGUGAGGAAGAUCACAUGAGGAUCACCCAUGUAGAAGGUAUAUAUGUGC”, in that order: 0.00818 µM and 0.046 µM.
In the case of “UUGAUAUUGUAAGGAUAUACUCUGUGAUGAAGAGUAGAAGGUACUUACAUGAGGAUCACCCAUGUUUAACGAGAUACUAAUCGU”, the “apparent Kd” value was determined as 0.0489 µM under setting [3] and 0.02 µM under setting [4].
As for “GUAGAGUAGUGAGGAUAUACGAGAUCGAUAGAUCGGCGAUCCAAUAAUACAUGAGGAUCACCCAUGUAGAAGGCACUUCUCUAC”, the “apparent Kd” value by setting is: under setting [1], 0.00779 µM; under setting [2], 0.116 µM.
With “AGUAAGAUGCAGAAGGUGUCAGCGAGAGCUGCACAUGAGGAUCACCCAUGUUGUCGGUGACGACACAAGGAUAUGCAUCUUACA”, the “apparent Kd” value reads like this: under setting [3], 0.0314 µM; under setting [4], 0.0128 µM.
As to “CUAAAUCAUGUAGGAUAUGCAUGGCGAAGCUACGCAGAAGGACAUGAGGAUCACCCAUGUCUCUCCGUCUGCGAACAGACGGAG”, the “apparent Kd” value by setting is: under setting [1], 0.0196 µM; under setting [2], 0.104 µM.
For “CAGGGUAGAGGAUAUACGUAGGUACAGAUCUGUGUGAUCCUACAUGAGGAUCACCCAUGUAGAAGGCUAGCCUG”, in that order: 0.356 µM and 0.0394 µM.
As for “AGAGUUGACUCAGGAUAUACGGGAAUGUGCCGCGACAUGAGGAUCACCCAUGUAGAAGGGAGAGAGAAGAAGAGAUGUAGAAGA”, the “apparent Kd” value by setting is: under setting [1], 0.0561 µM; under setting [2], 0.054 µM.
For “UUCAUGUGAGGAUAUAGUACUCCUUCUAUUAUUUUUGAGUAUUAGAAGGCACAUGAGGAUCACCCAUGUAGUAC”, in that order: 0.0281 µM and 0.0469 µM.
For “GUCCAACAUGAGGAUCACCCAUGUCAGGAUAUACCGGGCGAAAGAAAGGCCCAUAAGGGUAGAAGGGACGGUGU”, in that order: 0.0158 µM and 0.021 µM.
For “UAGAUGGGAGGAUAUGCAUAGAUACAGAUUCAUGUAGUGCUACAUGAGGAUCACCCAUGUAGAAGGCCCGUCUU”, in that order: 0.0212 µM and 0.225 µM.
Turning to “AGAGCCGGCACUGAGGAUAUUCAUAUUAAAACAUGAGGAUCACCCAUGUAGGCCAGAAGGCCUUGGGAGAAGGCAGGUCGGCUCU”, the “apparent Kd” value under setting [3] is 0.407 µM and the “apparent Kd” value under setting [4] amounted to 0.0295 µM.
“GGACGACACAUGAACAUGAGGAUCACCCAUGUAACUAGACAUGAGGAUAUGGAUCCUAAUUGGAUCCAGAAGGCAUGGUCGUCC”: the “apparent Kd” value by setting is: under setting [3], 0.179 µM; under setting [4], 0.0317 µM.
“AUAUCACAUGAGGAUCACCCAUGUCAGGAUAUGAUACUAUGUACUUCGGUACAUAGUAUCAGAAGGGAUAUGAA”: the “apparent Kd” value runs as follows: under setting [1], 0.0415 µM; under setting [2], 0.0699 µM.
As to “AUAUUUAAUGAGGAUAUCGUUGCGGGUACGUAGCGAGAAGGCAUUACAUGAGGAUCACCCAUGUAGUGUGGGUU”, the “apparent Kd” value was determined as 0.0213 µM under setting [1] and 0.0683 µM under setting [2].
For “UCCUUGUCCUGAGGAUAUCCGUGGUGACCGAAAGGAGAAGGCAGGACAUGAGGAUCACCCAUGUACCCAGAAAACGUGCAGAGU”, in that order: 0.0665 µM and 0.458 µM.
For “UCCUUAUCGGUCAGGAUAUACACCCGUUUCUCCUUGUAGAAGGGACAUGAGGAUCACCCAUGUACAGUACAUCU”, in that order: 0.0204 µM and 0.0191 µM.
For “GCGCGCUAAGGAUAUACAUGAGGAUCACCCAUGUUGCUCUGAUGAGCGGGUGUAAGCUGUAGAAGGUAGAGCAA”, in that order: 0.0619 µM and 0.123 µM.
Turning to “CCUAGAUAGGGAGGAUAUCACGACCAUCCCGGCGAUCCAACUACAUGAGGAUCACCCAUGUGGUGUGAGAAGGCCCAAUAAUAG”, the “apparent Kd” value amounted to 0.22 µM under setting [1] and 0.0754 µM under setting [2].
For “UCCUUGUCCUGAGGAUAUCCGCGGUUCCCAAAAGGAGAAGGCAGGACAUGAGGAUCACCCAUGUACCCAGAGAACGUGCAGAGU”, in that order: 0.0192 µM and 0.129 µM.
For “AUAUGAUAGAUAGGAUAUACUAUGGUUGAAGAAGUAGAAGGAUCAAUAGGGAAAUGUACAUGAGGAUCACCCAUGUUAUGGAUU”, the “apparent Kd” value is, setting by setting: under setting [3], 0.0297 µM; under setting [4], 0.0269 µM.
For the sequence “UAGUAUAAGGGCAUUAAACAUGAGGAUCACCCAUGUACGUUAGAGGAUAUGCAUUACAGUUGAGAGUAGAAGGUUAGAGAAGGG”, the “apparent Kd” value by setting is: under setting [1], 0.0444 µM; under setting [2], 0.0453 µM.
With “GGGUACAUCGGAGGAUAUCAUGUAAAUACAUGAGGAUCACCCAUGUCGAUGGUGACAUCGGAGAUUGAGAAGGCCGAUGUACCG”, the “apparent Kd” value under setting [3] was determined as 0.245 µM and the “apparent Kd” value under setting [4] turned out to be 0.00937 µM.
In the case of “GCCAUCGCAUGAGGAUAUGCUCGGGUUUCCCGAGCAGAAGGCAUGUCGUAAGACAUGAGGAUCACCCAUGUAGUUAAGAUGGCA”, the “apparent Kd” value reads like this: under setting [3], 0.915 µM; under setting [4], 0.0768 µM.
With “GCAACGCUUGACAUGAGGAUCACCCAUGUUAGAUUGUUAUGUCAGGAUAUAGUCUAGAAACUAGACUAGAAGGGAUAUGUUGCU”, the “apparent Kd” value under setting [3] was 0.269 µM and the “apparent Kd” value under setting [4] worked out at 0.0442 µM.
For “AGUUCCUCCGCAGGAUAUGUGCUCUUUAUCACAUGAGGAUCACCCAUGUCAGCCGAAACGGCGAGACAGAAGGGUGGUGGUGCC”, in that order: 0.213 µM and 0.169 µM.
Turning to “UGGCAAGUAGGAUAUUGGGUGUGGGACAUGAGGAUCACCCAUGUGAUCACUCAAUCUCUCCGAGAAGGGCUAAGAA”, the “apparent Kd” value under setting [1] amounted to 0.014 µM and the “apparent Kd” value under setting [2] is 0.0155 µM.
Consider “GCCAGCGCAUGAGGAUAUGCUCCCGUUUCGGGAGCAGAAGGCAUGUCAUAAGACAUGAGGAUCACCCAUGUAGUUAAGAUGGCA”, for which the “apparent Kd” value by setting is: under setting [3], 0.258 µM; under setting [4], 0.0136 µM.
“CUUUCGUGAGGAUAUCAGUAGUAAAUAAAUAAAAUUACUACUGAGAAGGCACAUGAGGAUCACCCAUGUUCCUU”: the “apparent Kd” value amounted to 0.0118 µM under setting [1] and 0.0185 µM under setting [2].
Consider “UCCUAACCGUAGAAGGGUGACAUGAGGAUCACCCAUGUGCAGCAGCCGUGAACGGCCAUGCUGCCACAGGAUAUACGGAGGAGU”, for which the “apparent Kd” value was 0.0261 µM under setting [3] and 0.0551 µM under setting [4].
As for “AAAUUUUGUCAAGGAUAUGUAUAAUUGAUUUGAAAACAUGAGGAUCACCCAUGUAUAUUGUGGGAACAGAAGGUGAAUAAGUAA”, the “apparent Kd” value was found to be 0.209 µM under setting [1] and 0.19 µM under setting [2].
For “GCCGGUUCAGUUAGGAUAUUCGACACACCUCUCUAGAAGAAGGAACAUGAGGAUCACCCAUGUGAUUCCUACCG”, in that order: 0.0467 µM and 0.0566 µM.
For “CGAGGUGGAGUGAGGAUAUCGUGUUCGAAAGAACGUGAGAAGGCACAUGAGGAUCACCCAUGUGAUUCAGCUCG”, in that order: 0.0246 µM and 0.0694 µM.
For “AAACAUGUCCGAGGAUAUCUGGAAACAUUUUCAAGAGAAGGCGGACAUGAGGAUCACCCAUGUCUCUCCUCAUCCACUACAAAU”, in that order: 0.00959 µM and 0.0606 µM.
Turning to “GGUACCAUCACAGGAUAUGCUAUCCUUUGGGUAGCAGAAGGGUGUAACAUGAGGAUCACCCAUGUGGUGCCAGGGCGUGAGCCC”, the “apparent Kd” value is, setting by setting: under setting [3], 0.496 µM; under setting [4], 0.0499 µM.
For “GCAUACAUUCGAGGAUAUCGGUGAACAAAUUAACGAGAAGGCGAUAGAAUGUUUAAUCUUAUAAACAUGAGGAUCACCCAUGUA”, in that order: 0.0352 µM and 0.0252 µM.
“UUUGUUGUUGUGAGGAUAUCGUUGAUUUUUUGAAACGAGAAGGCACAUGAGGAUCACCCAUGUUUGUUGUUGGU”: the “apparent Kd” value reads like this: under setting [1], 0.0662 µM; under setting [2], 0.248 µM.
Turning to “ACGUGUAAUACAGGAUAUGUAUUGGAUUAAUCAACCAGUUAUUAAGUAACGACAGAAGGGUAUACAUGAGGAUCACCCAUGUUA”, the “apparent Kd” value by setting is: under setting [1], 0.0243 µM; under setting [2], 0.0202 µM.
For “CCAAUGUAAGGAUAUGACAAUGGUAUCUUCGGAUACCAUUGUCAGAAGGUACAUGAGGAUCACCCAUGUAUAAA”, in that order: 0.0187 µM and 0.0411 µM.

Usually apparent Kd stands for the concentration giving half-maximal binding under the conditions of the assay.
